Source: PubChem (several laboratories)
p97 ATPase inh: inhibitors of human p97 ATPase, primary screen, biochemical. Transitional endoplasmic reticulum ATPase (Homo sapiens), P55072. recombinant p97 ATPase, Kinase-Glo ATP luminescence, 3 h. inhibition, % at 8 µM. hit rate 0.42% among 220,000. AID 1481, 2009; in the data active = inhibition above about 15%;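 note: 0% = DMSO vehicle and 100% = wells lacking enzyme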
Diaph inh CS: diaphorase inhibitors and chemical oxidizers, primary screen, counter-screen for diaphorase-coupled primary assays, biochemical, uHTS, resorufin fluorescence. diaphorase resazurin-to-resorufin fluorescence, NADH, 16 min; bacterial (C. kluyveri) enzyme, not human. inhibition, % at 20 µM. hit rate 0.69% among 190,000;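 active = primary screen inhibition at 20 µM above a set limit, cut at about 50% in these data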;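 note: plate controls were DMSO with full reaction for no effect and wells lacking NADH for full effect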
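Assay system: diaphorase enzyme from Clostridium kluyveri. Quantity: enzyme working solution with 0.14 U/mL diaphorase. Schedule: reaction incubation of 16 min at room temperature. Technique: resorufin fluorescence, excitation 544 nm, emission 590 nm. Controls: No-NADH positive control and DMSO neutral control.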
G6PDH CS: L. mesenteroides G6PDH inhibitors, counter-screen for G6PDH-coupled screening assays, biochemical, Leuconostoc mesenteroides enzyme; glucose-6-phosphate dehydrogenase [Leuconostoc mesenteroides]; Purified L. mesenteroides G6PDH, diaphorase/resazurin coupled fluorescence, 45 min; inhibition, % at 5 µM; hit rate 0.12% among 200,000; AID 1020, 2008; in the data active = inhibition above about 50%
UBC9 SUMO inh: inhibitors of in vitro SUMOylation cascade, primary screen, biochemical, HTRF, uHTS; SUMO-conjugating enzyme UBC9 (Homo sapiens), P63279; inhibition, % at 35 µM; HTRF SUMOylation assay, SAE1/SAE2 + UBC9; hit rate 0.36% among 290,000; in the data active = inhibition above about 50%, passing the limit was not always enough
Target sequence (P63279 whole entry, looked up): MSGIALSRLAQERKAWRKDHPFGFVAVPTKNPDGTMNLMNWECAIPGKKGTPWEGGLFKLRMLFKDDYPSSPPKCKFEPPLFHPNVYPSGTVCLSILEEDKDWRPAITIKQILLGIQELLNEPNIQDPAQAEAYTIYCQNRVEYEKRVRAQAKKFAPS
HKDC1 inh: HKDC1 hexokinase inhibitors, primary screen, biochemical, fluorescence, uHTS | AID 493160, 2011 | hit rate 0.16% among 340,000 | Q2TB90 | recombinant HKDC1, G6PDH/diaphorase resazurin coupled fluorescence | inhibition, % at 20 µM;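 active = inhibition above about 35% when tested at 20 µM, limit read from the data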;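 note: plate controls were DMSO wells with enzyme for no effect and DMSO wells lacking enzyme for full effect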
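Assay system: in-house recombinant HK5 (HKDC1) enzyme. Input: HKDC1 at 5 µg/mL. Medium: Tris pH 8.0 buffer with MgCl2, Tween-20, BSA, BME. Dosing: single 20 µM dose. Schedule: 90 min reaction incubation at room temperature, dark. Signal: resazurin-to-resorufin fluorescence via G6PDH and diaphorase coupling, 525/613 nm. Controls: DMSO-enzyme wells negative, buffer-substituted wells positive.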
An asterisk follows results filed as active; / = no result shown. In the library only some 0.95% were active in any assay of this set; here they are far more common.

SMILES	p97 ATPase inh	Diaph inh CS	G6PDH CS	UBC9 SUMO inh	HKDC1 inh
O=c1[nH]c(Nc2ccccc2)cc2ccccc12	8.3	10.2	55.3*	84.5*	12.8
COC1=C(C)C(=O)C2=C(C1=O)C1C3CC4=C(C(=O)C(OC)=C(C)C4=O)C(CNC(=O)C(C)=O)N3C(C#N)C(C2)N1C (centres undefined)	/	/	/	/	60.5*
O=C(COC(=O)c1cc(NS(=O)(=O)c2cccs2)ccc1O)Nc1ccc(F)c(F)c1F	2.9	23.1	4.8	23.2	2.5
O=C(NC1CCS(=O)(=O)C1)/C(=C\c1ccco1)NC(=O)c1ccccc1 (centres undefined)	7.3	/	/	10.3	-5.1
COc1cc2c(cc1OC)-c1cc3ccc4c(c3c[n+]1CC2)OCO4	10.5	8.1	52.2*	/	15.6
C=CCNC(=O)CN(Cc1ccccc1)S(=O)(=O)c1ccccc1	/	/	/	-2.7	-2.1
COc1cccc(C2CC(=O)N3CN(c4cccc(Cl)c4C)CSC3=C2C#N)c1OC (centres undefined)	7.4	50.6*	7.8	10.8	9.2
Cc1nc2c(C(=O)NCCC3=CCCCC3)c[nH]n2c(=O)c1Cl	1.4	54.5*	-2.9	26.0	21.4
C[C@](N)(Cc1ccc(O)c(O)c1)C(=O)O	-1.1	46.0	46.5	90.5*	-2.5
CCCNC(=O)COC(=O)/C=C/c1cccc(F)c1	4.9	2.6	1.5	2.7	-6.6
Cc1c(C)c2cc(Cl)c(O)c(CN(C)C)c2oc1=O	5.4	9.7	-0.5	43.9	-3.0
N#C/C(=C\c1coc2ccc(O)cc2c1=O)C(=O)Nc1nc2ccccc2s1	43.2*	/	/	4.5	32.6
CC(=O)c1ccc(S(=O)(=O)NC2CC(=O)N(c3ccc(C)c(C)c3)C2)cc1 (centres undefined)	/	/	/	/	1.7
O=C(Nc1cccc(Cl)c1)Nc1nnc(-c2ccncc2)s1	0.8	19.6	-2.6	55.9*	-5.1
c1cc(Nc2ncnc3sc4c(c23)CCC4)ccn1	2.6	15.2	10.0	53.6*	-2.9
CN(C)c1nc(N)c2ncc(=S)[nH]c2n1	1.0	51.9*	15.4	20.4	9.9
COc1ccccc1Oc1c(C)oc2cc(OC(=O)c3ccco3)ccc2c1=O	2.0	12.8	-2.8	51.6*	16.7
CC(C)CC(=O)Nc1cc2nn(-c3ccccc3)nc2cc1Cl	1.9	8.4	7.5	10.0	-2.1
Cc1oc(-c2ccccc2)nc1CS(=O)CC(=O)NC1CCCC1 (centres undefined)	/	/	/	6.8	-4.8
O=C(CCn1c(=O)oc2ccccc21)N(Cc1ccccc1)c1ccccc1	-4.7	69.2*	7.2	1.6	2.5
CCc1cc2c(=O)n(CCC(C)C)c(=S)[nH]c2s1	3.7	55.6*	-5.6	11.3	-1.2
Oc1ccc(C=Nc2ccc3ncccc3c2)c(O)c1	11.1	68.0*	56.1*	65.4*	/
O=C(O)CC1S/C(=N/N=C/c2ccc(-c3ccccc3[N+](=O)[O-])o2)NC1=O (centres undefined)	-1.4	52.3*	12.3	24.8	11.3
CCN(CC)C(=O)c1[nH]cnc1C(=O)NCC(=O)OC(C)(C)C	/	/	/	-5.4	2.0
N#Cc1ccc(C(=O)N2CCC3CC2c2cc(-c4ccc(F)cc4)ccc23)cc1 (centres undefined)	/	/	/	/	5.8
SMILES	p97 ATPase inh	Diaph inh CS	G6PDH CS	UBC9 SUMO inh	HKDC1 inh
CCC(=O)N(C1=C(NC(C)C)C(=O)c2ccccc2C1=O)C(C)C	0.9	19.0	55.2*	8.6	14.2
NC(=O)c1nsc(C(=O)N(c2cccc(F)c2)C(C(=O)NCC2CCCO2)c2ccc3ncccc3c2)c1N (centres undefined)	/	/	/	11.0	6.9
O=C1CC(N2CCOCC2)=NN1c1ccc([N+](=O)[O-])cc1	8.3	/	/	95.6	-0.1
O=C(c1ccccc1)c1coc2ccc(O)c(Cl)c12	4.3	-2.9	12.2	-15.2	-5.2
CC(/C=N/n1c(COc2ccccc2)n[nH]c1=S)=C\c1ccco1	5.0	/	/	4.5	2.4
CN(C)c1ccc(/C=C2/C(=O)N(c3ccc([N+](=O)[O-])cc3)N=C2N2CCOCC2)cc1	31.5*	20.6	11.6	87.2*	/
Fc1cccc(-c2nnn3c2nc(Cl)c2ccccc23)c1	6.7	11.6	1.5	25.6	8.2
Cc1ccc(CNC(=O)CCS(=O)(=O)Cc2ccc(C)cc2)cc1	/	/	/	17.8	0.4
CCN(c1ccccc1)S(=O)(=O)c1ccc(OC)c(NC(=O)C2CC(=O)N(Cc3ccccc3)C2)c1 (centres undefined)	-6.6	/	/	20.1	-2.3
Cn1nccc1NC(=O)Nc1cccc(Cl)c1	8.8	/	/	58.7*	-6.0
Cc1ccccc1CS(=O)(=O)CCC(=O)NCc1ccc(F)cc1Cl	/	/	/	7.0	-5.0
N#Cc1ccc(C(=O)N(Cc2ccco2)c2c(N)n(Cc3ccccc3)c(=O)[nH]c2=O)cc1	/	/	/	/	-0.1
Cc1c(O)ccc2c(CC(=O)N[C@@H](Cc3ccc(O)cc3)C(=O)O)cc(=O)oc12	/	/	/	53.1*	-2.2
COc1ccccc1CNc1ccc(N2CCCCC2)cc1	0.3	65.4*	-14.3	11.3	-9.2
N#C/C(=C/c1ccc(-c2ccc([N+](=O)[O-])cc2)o1)c1nnc(N2CCOCC2)n1-c1ccccc1	/	/	/	/	7.9
COc1cccc(CNc2ccc(N3CCCCC3)cc2)c1OC	1.5	59.9*	12.7	0.4	10.3
Nc1nc(NCCOCCO)nc(N2CCCCCC2)c1[N+](=O)[O-]	/	/	/	-5.6	-1.1
O=C1NCCN(Cc2ccc(Cl)c(F)c2)C1CC(=O)N1CCCCO1 (centres undefined)	-3.5	3.8	12.1	5.6	-4.1
S=C(Cc1ccccc1)N1CCOCC1	/	/	/	/	-9.5
Cc1ccc(CC2C(=O)N(c3cc(C)ccc3C)C(=O)C2C)cc1 (centres undefined)	/	/	/	-5.1	-5.3
CCN(CC(=O)NCc1cccs1)C(=O)/C=C/c1ccc(OC)c(OC)c1	/	/	/	/	1.1
N#Cc1c(N2CCCC2)nc(N)c2c(N)nc(N3CCCC3)cc12	-5.4	-56.8	-57.6	100.1*	20.4
COc1cc2c(C#N)c(N3CCN(C)CC3)nc(N)c2c(N)n1	4.7	36.3	6.3	99.2*	/
CN(c1ccccc1)S(=O)(=O)c1cccc(NS(=O)(=O)c2ccc(/C=C/C(=O)O)cc2)c1	4.9	59.1*	10.1	-1.2	1.2
CCc1ccc(S(=O)(=O)/N=C2\C=CC(=O)c3ccccc32)cc1	4.4	28.1	44.2	/	/
CCCCCn1c(N)c(C#N)c2nc3ccccc3nc21	0.4	27.5	11.4	87.6*	9.1
